Reference: article PMC9762201 (Current Research in Pharmacology and Drug Discovery, 2022)
“Also recorded” adds a separate entry of the source.

What was measured:
α1A-AR [1] = biological target: T1, α1A-AR (Homo sapiens, UniProt P35348); type: binding
T1 sequence (P35348 1-466): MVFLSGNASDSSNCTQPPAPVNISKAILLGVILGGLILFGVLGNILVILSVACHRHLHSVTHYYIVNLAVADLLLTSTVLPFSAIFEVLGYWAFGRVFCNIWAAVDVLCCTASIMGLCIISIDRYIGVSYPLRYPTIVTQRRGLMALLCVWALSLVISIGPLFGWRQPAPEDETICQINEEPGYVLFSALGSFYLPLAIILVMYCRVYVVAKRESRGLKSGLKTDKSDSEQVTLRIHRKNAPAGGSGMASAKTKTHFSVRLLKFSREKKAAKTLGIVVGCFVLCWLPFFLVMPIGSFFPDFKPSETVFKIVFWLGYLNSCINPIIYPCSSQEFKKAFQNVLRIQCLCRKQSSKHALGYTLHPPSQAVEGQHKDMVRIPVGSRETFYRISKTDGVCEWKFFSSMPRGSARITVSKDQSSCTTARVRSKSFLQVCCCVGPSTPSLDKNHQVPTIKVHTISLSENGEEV

α1B-AR [2] = test: Total inositol phosphate assay, cells expressing α1B-AR; type: cell-based; details: data not shown
How it was run: (§1)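 Cells expressing a single α1-AR subtype were seeded in DMEM at about 5 x 10^4 cells/well and rested overnight at 37 °C. They were labelled overnight with 3H-inositol, washed, and placed in serum-free DMEM with 10 mM LiCl (final) for 1 h. NE or Epi (one dose per well) plus test compound at one or several concentrations were added for 1 h at 37 °C. Total inositol phosphates were measured by anion-exchange chromatography.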

3XTG mice = details: 2.6 mg/kg, q.d., PO, 3 or 6 months, ref Perez, 2021b; cited from earlier work
α1A-AR [3] = biological target: T1, α1A-AR; test: Total inositol phosphate assay in Rat-1 fibroblasts expressing α1A-AR; type: cell-based
[4] = 2.6 mg/kg, q.d., PO; 3 or 6 months of dosing; 3XTG mice; ref Perez, 2021b; cited from earlier work
α1D-AR [5] = biological target: T2, α1D-AR (Homo sapiens, UniProt P25100); test: cAMP assay in Rat-1 fibroblasts expressing α1D-AR; type: cell-based; details: Cmpd-3 10^−6, 10^−5 M
T2 sequence (P25100 1-572): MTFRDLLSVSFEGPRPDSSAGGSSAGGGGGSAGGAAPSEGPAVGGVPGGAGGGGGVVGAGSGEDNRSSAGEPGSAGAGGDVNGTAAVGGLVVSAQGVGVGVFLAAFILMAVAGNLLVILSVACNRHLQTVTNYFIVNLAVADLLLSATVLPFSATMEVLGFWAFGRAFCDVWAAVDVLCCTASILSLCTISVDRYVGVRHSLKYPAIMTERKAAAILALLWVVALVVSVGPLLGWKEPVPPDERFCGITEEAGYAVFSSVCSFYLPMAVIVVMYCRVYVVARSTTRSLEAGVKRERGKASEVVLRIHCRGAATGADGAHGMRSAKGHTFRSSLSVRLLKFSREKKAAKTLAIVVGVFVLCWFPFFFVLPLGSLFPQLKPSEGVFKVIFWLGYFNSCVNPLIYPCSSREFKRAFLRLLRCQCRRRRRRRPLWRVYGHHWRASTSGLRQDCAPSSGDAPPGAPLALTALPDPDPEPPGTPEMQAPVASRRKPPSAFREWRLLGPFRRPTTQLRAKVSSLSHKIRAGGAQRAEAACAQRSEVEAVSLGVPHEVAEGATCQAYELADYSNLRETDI
How it was run: (§2)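 Rat-1 fibroblasts expressing one α1-AR subtype were plated serum-free at about 2.4 x 10^4 cells/well and rested overnight. They were preincubated 2 h at 37 °C with 10 μM propranolol, 0.1 μM rauwolscine and test compound. IBMX (100–200 μM) and NE or Epi were then added for 2 h, either as an agonist dose-response or at a fixed 10^-4 M. Cells were extracted in 0.1 M HCl for 20 min at RT, centrifuged at 1000 g, and cAMP was measured by EIA.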

α1B-AR [6] = test: cAMP assay in Rat-1 fibroblasts expressing α1B-AR; type: cell-based; details: Cmpd-3 10^−7 to 10^−5 M
How it was run: as §2

[7] = system: phosphorylation of CREB at Ser133; test: p-CREB; type: cell-based; details: 10^−8 M; NE 10^−4 M; propranolol and rauwolscine present
α1D-AR [8] = biological target: T2, α1D-AR; test: Total inositol phosphate assay, cells expressing α1D-AR; type: cell-based; details: data not shown
How it was run: as §1

α1A-AR [9] = biological target: T1, α1A-AR; test: 3H-NE binding potentiation, membranes from Rat-1 fibroblasts expressing α1A-AR
α1D-AR [10] = biological target: T2, α1D-AR; type: binding
α1A-AR [11] = test: cAMP assay and PAM assay in Rat-1 fibroblasts expressing α1A-AR; type: cell-based
α1B-AR [12] = type: binding; details: 0.5 mM GTP
α2A-AR = biological target: T3, α2A-AR (Homo sapiens, UniProt P08913); type: binding; details: Cos-1 membranes
T3 sequence (P08913 1-465): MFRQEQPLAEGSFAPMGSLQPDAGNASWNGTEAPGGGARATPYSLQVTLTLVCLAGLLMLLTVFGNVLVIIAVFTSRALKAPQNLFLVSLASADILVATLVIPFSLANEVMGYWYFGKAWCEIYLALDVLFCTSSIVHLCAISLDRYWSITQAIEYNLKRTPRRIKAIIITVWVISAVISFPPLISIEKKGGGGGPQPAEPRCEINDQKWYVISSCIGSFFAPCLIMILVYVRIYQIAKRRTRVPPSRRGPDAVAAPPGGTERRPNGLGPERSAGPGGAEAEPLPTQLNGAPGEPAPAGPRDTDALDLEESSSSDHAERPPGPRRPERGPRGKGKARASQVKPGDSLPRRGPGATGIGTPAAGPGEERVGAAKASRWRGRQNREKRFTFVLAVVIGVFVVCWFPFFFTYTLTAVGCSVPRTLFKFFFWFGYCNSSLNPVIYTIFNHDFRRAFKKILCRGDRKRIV

5-HT7A = 5-HT7A (Homo sapiens, UniProt P34969); test: Psychoactive Drug Screening program GPCR binding screen, 5-HT7A
Sequence of 5-HT7A (P34969 1-445 isoform P34969-2): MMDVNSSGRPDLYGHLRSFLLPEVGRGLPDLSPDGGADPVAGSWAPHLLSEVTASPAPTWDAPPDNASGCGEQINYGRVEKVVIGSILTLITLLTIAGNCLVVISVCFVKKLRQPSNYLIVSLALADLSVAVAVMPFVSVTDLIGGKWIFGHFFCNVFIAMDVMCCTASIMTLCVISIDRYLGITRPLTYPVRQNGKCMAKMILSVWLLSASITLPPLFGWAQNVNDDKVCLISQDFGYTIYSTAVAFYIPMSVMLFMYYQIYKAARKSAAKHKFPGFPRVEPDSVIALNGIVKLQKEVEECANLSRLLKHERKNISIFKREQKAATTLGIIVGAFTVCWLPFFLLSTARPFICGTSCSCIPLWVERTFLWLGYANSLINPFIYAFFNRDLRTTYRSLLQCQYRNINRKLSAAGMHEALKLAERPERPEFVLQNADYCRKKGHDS

[13] = compound 10^−5 M, absence of GTP, 125I-HEAT

fraction of receptor in the high affinity state of NE in presence of compound (α1A-AR [1]; compound 10^−5 M, absence of GTP): 55%
effect on binding profile of Epi at α1A-AR (α1A-AR [1]; [13]): no effect
effect on NE or Epi-mediated IP signal at α1D-AR (α1D-AR [8]): no effect
EC50 (α1A-AR [9]): 0.0001 µM
Ki (α1D-AR [10]): 30 µM
difference in binding selectivity between the α1-AR subtypes (α1D-AR [10]; α1A-AR versus α1B-/α1D-AR): 1000 fold
extent of inhibition of 3H-RX821002 binding at α2A-AR (α2A-AR): fully inhibited
Ki (5-HT7A): 6 µM
SMILES: CC(C)Cc1c(OCC2=NCCN2)cccc1N(C)S(C)(=O)=O.Cl [Cmpd-3, N-(3-((4,5-Dihydro-1H-imidazol-2-yl)methoxy)-2-isobutylphenyl)-N-methylmethanesulfonamide hydrochloride]
extent of inhibition of 125I-HEAT binding at α1A-AR (α1A-AR [1]; 0.5 mM GTP): could not fully inhibit; also recorded: incomplete inhibition
effect on NE binding at α1A-AR (α1A-AR [1]; [13]): stabilizes the high affinity binding site of NE
effect on NE or Epi-mediated IP signal at α1B-AR (α1B-AR [2]): no effect
effect on long-term potentiation and cognitive behavior (3XTG mice): statistically increased
effect on Epi-mediated inositol phosphate signal at α1A-AR (α1A-AR [3]): no effect; also recorded: does not affect
effect on NE-mediated inositol phosphate signal at α1A-AR (α1A-AR [3]): no effect; also recorded: does not affect
intrinsic (basal) agonist activity, inositol phosphate (α1A-AR [3]; compound alone, dose-response): cannot stimulate; also recorded: do not show any basal activity
effect on systolic blood pressure [4]: failed to change
effect on NE or Epi-mediated cAMP response at α1D-AR (α1D-AR [5]): no effect; also recorded: does not change the potency or the Emax
effect on NE or Epi-mediated cAMP response at α1B-AR (α1B-AR [6]): no effect; also recorded: does not change the potency or the Emax
effect on NE-mediated p-CREB levels [7]: significantly potentiated; also recorded: increases
effect on Epi-mediated cAMP response at α1A-AR (α1A-AR [11]; Epi dose-response, propranolol and rauwolscine present): did not affect
PAM activity (NE-mediated cAMP potentiation, PAM assay) (α1A-AR [11]; NE 10^−4 M held constant, compound dose-response): display PAM effect
effect on NE-mediated cAMP response at α1A-AR (α1A-AR [11]; NE dose-response, propranolol and rauwolscine present): potentiated; also recorded: increases the Emax
intrinsic (basal) agonist activity, cAMP (α1A-AR [11]; compound alone, dose-response): cannot stimulate; also recorded: do not show any basal activity
binding at α1B-AR (125I-HEAT competition) (α1B-AR [12]): did not display any binding; also recorded: does not bind
